From ChEMBL document CHEMBL1135591, “Synthesis and characterization of a series of novel monoacylated ascorbic acid derivatives, 6-O-acyl-2-O-alpha-D-glucopyranosyl-L-ascorbic acids, as skin antioxidants” (J Med Chem, 2002)

What was measured:
[1] = Compound was evaluated for its partition between n-octanol and water(pH 7); type: physicochemical; conditions: buffer
Procedure, shortened: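 100 mM stock in DMSO diluted to 1 mM in 50 mM potassium phosphate buffer (pH 7.0); 5 mL aqueous solution mixed and partitioned with 5 mL n-octanol. Compound in the octanol phase quantified by HPLC (UV 240 nm). Mean ± SD, n = 6.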

[2] = Free radical scavenging assessed as 50% reduction in DPPH absorbance (516 nm); type: functional
Procedure, shortened: (§1)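 DPPH (0.5 mM in ethanol, 1 part) mixed with antioxidant in ethanol/H2O 1:1 (4 parts; 1.25 × 10⁻⁶ to 1.25 × 10⁻³ M solutions); DPPH in reaction 10⁻⁴ M. Room temperature, 20 min; decolorization read at 516 nm. EC50 = concentration giving 50% of blank absorbance, from dose-response curve; mean ± SD of triplicates.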

[3] = Free radical scavenging assessed as color reduction of DPPH; type: functional; procedure, shortened: as §1

| Compound | Distribution percent [1] | EC50 [2] | Scavenging activity [3] [%] |
| --- | --- | --- | --- |
| VITAMIN E [listing 1 of 2 here] | – | – | 90.9 |
| CCCCCCCCCCCCCCCC(=O)OC[C@H](O)[C@H]1OC(=O)C(O)=C1O | – | – | 95.7 |
| O=C1C(OS(=O)(=O)O)=C(O)O[C@@H]1[C@@H](O)CO | – | – | 0 |
| O=C1C(O[C@@H]2OC(CO)[C@@H](O)C(O)[C@@H]2O)=C(O)O[C@@H]1[C@@H](O)CO (stereo partly specified) | 0 | 6.1 10uM | 68.9 |
| VITAMIN E [listing 2 of 2 here] | – | 1.9 10uM | – |
| CCCCCCCCCCCCCCCC(=O)OC[C@H](O)[C@H]1OC(O)=C(OC(=O)CCCCCCCCCCCCCCC)C1=O | – | – | 23.7 |
| CCCCCCCCCCCCCC(=O)OC[C@H](O)[C@H]1OC(O)=C(O[C@@H]2OC(CO)[C@@H](O)C(O)[C@@H]2O)C1=O (stereo partly specified) | 87 | 4.4 10uM | 74.1 |
| CCCCCCCC(=O)OC[C@H](O)[C@H]1OC(O)=C(O[C@@H]2OC(CO)[C@@H](O)C(O)[C@@H]2O)C1=O (stereo partly specified) | 43.4 | 5.7 10uM | 76.6 |
| CCCCCCCCCCCC(=O)OC[C@H](O)[C@H]1OC(O)=C(O[C@@H]2OC(CO)[C@@H](O)C(O)[C@@H]2O)C1=O (stereo partly specified) | 83.8 | 4.6 10uM | 76.2 |
| CCCCCCCCCCCCCCCC(=O)OC[C@H](O)[C@H]1OC(O)=C(O[C@@H]2OC(CO)[C@@H](O)C(O)[C@@H]2O)C1=O (stereo partly specified) | 87.3 | 4.1 10uM | 76.4 |
| O=C1C(OP(=O)(O)O)=C(O)O[C@@H]1[C@@H](O)CO | – | – | 1.5 |

Continued, in another order:

| Distribution percent [1] | EC50 [2] | Compound | Scavenging activity [3] [%] |
| --- | --- | --- | --- |
| 0.7 | 2.2 10uM | O=C1O[C@H]([C@@H](O)CO)C(O)=C1O [ASCORBIC ACID] | 94.3 |
| 4 | 5.9 10uM | CCCC(=O)OC[C@H](O)[C@H]1OC(O)=C(O[C@@H]2OC(CO)[C@@H](O)C(O)[C@@H]2O)C1=O (stereo partly specified) | 69.2 |
| 84.6 | 4.4 10uM | CCCCCCCCCCCCCCCCCC(=O)OC[C@H](O)[C@H]1OC(O)=C(O[C@@H]2OC(CO)[C@@H](O)C(O)[C@@H]2O)C1=O (stereo partly specified) | 77.5 |
| 76.6 | 4.2 10uM | CCCCCCCCCC(=O)OC[C@H](O)[C@H]1OC(O)=C(O[C@@H]2OC(CO)[C@@H](O)C(O)[C@@H]2O)C1=O (stereo partly specified) | 73.6 |
| 8.7 | 5.4 10uM | CCCCCC(=O)OC[C@H](O)[C@H]1OC(O)=C(O[C@@H]2OC(CO)[C@@H](O)C(O)[C@@H]2O)C1=O (stereo partly specified) | 73.8 |
